Screening results (PubChem)
STEP inh – STEP phosphatase inhibitors, primary screen, biochemical, fluorescence intensity, uHTS | Tyrosine-protein phosphatase non-receptor type 5 (Homo sapiens), P54829 | recombinant STEP, OMFP fluorogenic substrate | inhibition, % at 20 µM | 360,000 compounds, 0.25% hits;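 active means inhibition at 20 µM, scaled per plate between control wells, above about 37%, limit read from the data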;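 further: 0% = DMSO with enzyme and substrate and 100% = substrate only without enzyme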
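Measure: Control-normalized % inhibition with plate pattern correction | Test system: STEP phosphatase, cell-free reaction | Medium: pH 6.0 Bis-Tris with DTT and Tween 20 | Technique: Fluorescence, 480/540 nm | Times: Reaction 20 min, ambient temperature | Doses: Single compound dose of 20 µM, 1% DMSO final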
Scp-1 inhibitor – Scp-1 phosphatase inhibitors, primary screen, biochemical, colorimetric, uHTS. AID 493091, 2011. 340,000 compounds, 0.88% hits. inhibition, % at 20 µM. Recombinant Scp1, phosphopeptide, malachite green phosphate absorbance;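 active means inhibition above about 50% at 20 µM, limit read from the data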;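 further: plate controls were DMSO wells with enzyme for no effect and wells lacking enzyme for full effect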
Target sequence (Q9GZU7 76-261 limits assumed): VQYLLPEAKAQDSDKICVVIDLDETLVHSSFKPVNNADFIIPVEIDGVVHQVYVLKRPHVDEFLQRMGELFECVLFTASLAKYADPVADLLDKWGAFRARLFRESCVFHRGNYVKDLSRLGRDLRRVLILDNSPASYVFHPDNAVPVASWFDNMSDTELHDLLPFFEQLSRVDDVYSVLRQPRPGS
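Test system – truncated SCP-1 phosphatase (76-261aa) · Reagent – Phosphorylated 17-residue peptide substrate · Incubation – 45 min room-temperature reaction, 5 min colour, 30 min stabiliser · Detection – colorimetric phosphate reagent with accelerator and stabiliser, absorbance at 630 nm · Measure – % inhibition at 20 µM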
LMPTP block – LMPTP phosphatase inhibitors, primary screen, biochemical, fluorescence intensity, uHTS; recombinant LMPTP-A, OMFP fluorogenic substrate; Low molecular weight phosphotyrosine protein phosphatase (Homo sapiens), P24666; inhibition, % at 20 µM; 360,000 compounds, 0.22% hits; AID 651560, 2012;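 active means compounds that cut the enzyme signal by at least half of the control window in the single-dose screen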;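 further: plate controls were DMSO wells with enzyme plus substrate for no effect and substrate without enzyme for full effect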
Target sequence (P24666 whole entry, looked up): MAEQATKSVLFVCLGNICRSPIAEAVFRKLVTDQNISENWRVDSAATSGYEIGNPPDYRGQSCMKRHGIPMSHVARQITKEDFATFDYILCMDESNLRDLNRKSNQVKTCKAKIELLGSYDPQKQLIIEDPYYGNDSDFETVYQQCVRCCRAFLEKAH
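test system = LMPTP-A | amount = 0.625 nM LMPTP-A final | reagent = fluorogenic phosphatase substrate OMFP at 400 µM final | incubation = 50 min at room temperature | benchmarks = no-enzyme low control, uninhibited high control | medium = Bis-Tris pH 6.0, DTT, detergent | signal = fluorescence intensity of OMFP turnover product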
DNMT1 block – human DNMT1 methyltransferase inhibitors, primary screen, biochemical, molecular beacon, fluorescence, HinP1I cleavage, uHTS | inhibition (reported as % activation of signal), % at 10 µM | 360,000 compounds, 0.83% hits | AID 588458, 2011; in the data active means inhibition above about 50%
SUMO1-SIM PPI – modulators of SUMO1 protein-protein interactions, primary screen, biochemical, uHTS; Small ubiquitin-related modifier 1 (Homo sapiens), P63165; SUMO1 binding to a labelled peptide, TR-FRET, 1 h; inhibition, % at 20 µM; 360,000 compounds, 0.33% hits; AID 602429, 2012; in the data active means inhibition above about 37%
Target sequence (P63165 whole entry, looked up): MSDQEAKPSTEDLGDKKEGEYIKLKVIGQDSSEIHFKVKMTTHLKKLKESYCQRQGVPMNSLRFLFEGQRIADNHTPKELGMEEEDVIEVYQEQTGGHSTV
* marks the source's active call; other numbers are inactive results; i = inactive; / = no result given; + = active, no number; ! = not active in a repeat. A selection: hits, their analogues and other compounds. The true share with any hit is near 1.7%.

SMILES	STEP inh	Scp-1 inhibitor	LMPTP block	DNMT1 block	SUMO1-SIM PPI
O=C(Nc1ccc(C2=NCCN2)cc1)c1ccc(C(=O)Nc2ccc(C3=NCCN3)cc2)c(Cl)c1	3	-17	59*	-29	87*
O=C1CC(c2ccco2)Cc2nc(Nc3nc(-c4ccccc4)c4ccccc4n3)ncc21 (centres undefined)	2	25	61*	48	5
CC(Nc1ccc(Br)cc1)C(=O)Nc1cccc(S(=O)(=O)N2CCOCC2)c1 (centres undefined)	-1	-5	0	-2	5
CCN1/C(=C/c2cccc[n+]2C)Sc2ccc(OC)cc21	-1	109*	2	1	-43
CC(C)c1nc(SCC(=O)Nc2ccc(C(=O)O)cc2)c2c3c(sc2n1)CCCC3	1	17	53*	1	32
O=S(=O)(c1ccccc1)c1nc(-c2cccc(Cl)c2)oc1N1CCOCC1	0	4	1	-1	-5
CC1(C)Cc2c(C#N)c(N3CCN(C(=O)c4ccco4)CC3)nc(-c3ccco3)c2CS1	-8	56*	0	4	4
Cc1ccccc1CN1C(=O)C(C)Sc2ccc(-c3ccco3)cc21 (centres undefined)	2	/	1	58*	6
O=C1Nc2ccccc2/C1=C/c1cnc(-c2ccccc2)[nH]1	-5	-3	18	27	43*
CC(C)(C)c1cc(C(=O)O)n(Cc2ccc(Cl)cc2Cl)n1	1	-13	0	3	49*
COc1ccc(-n2nc(C(=O)NCC(=O)NC(C)C)c3ccccc3c2=O)cc1Cl	0	5	-1	1	-22
CC(=O)Nc1cncc(-c2cccc(C(=O)N3CCOCC3)c2)n1	-1	/	0	4	-1
CCC1CCc2c(sc(N)c2C(N)=O)C1 (centres undefined)	0	-8	0	-7	47*
Cc1cc(C)c(S(=O)(=O)N2CCCCC2CCNC(=O)C(=O)NCc2cccnc2)c(C)c1 (centres undefined)	-1	-6	0	1	0
Nc1ccn(C2CSC(CO)O2)c(=O)n1 (centres undefined)	/	/	-1	/	6
Cc1cc2nc(-c3ccc(SCc4ccc(C(=O)O)cc4)nc3)[nH]c2cc1C	92*	79*	68*	-1	21
Cn1c(=NC(=O)C2CCN(S(=O)(=O)c3cccs3)CC2)sc2ccccc21	0	-1	1	1	43*!
O=C(NC1CC1)c1cc(-c2ccco2)nc2ccccc12	20	80*	51*	90*	40*
COc1ccc(S(=O)(=O)NC(=O)C2(C)CCN2C(=O)C2(c3ccccc3)CCCC2)cc1 (centres undefined)	-3	/	-1	10	5
CCC(C(=O)OCC(=O)NCc1ccc2c(c1)OCO2)c1ccccc1 (centres undefined)	2	-7	0	1	2
O=C(O)CCN1C(=O)/C(=C/c2cn(-c3ccccc3)nc2-c2cccs2)SC1=S	74*	38	81*	17	-4
O=C1CC(=O)N(Cc2cccs2)C(=O)N1	1	-3	0	-9	-4
CC(=O)NC(c1ccccc1)c1nc(-c2cncnc2)cs1 (centres undefined)	4	/	-2	6	-12
CCC1(CC)NC(=O)N(CC(=O)OCC(=O)Nc2ccccc2[N+](=O)[O-])C1=O	-4	-5	-2	0	-16
Cc1ccc(CNc2nc3c([nH]2)c(=O)n(C)c(=O)n3C)cc1	-8	0	-1	0	50*
SMILES	STEP inh	Scp-1 inhibitor	LMPTP block	DNMT1 block	SUMO1-SIM PPI
COc1ccc(-n2nc3c(N4CCC(C(=O)NCc5ccco5)CC4)nnc(C)c3c2C)cc1	1	5	53*	2	15
CC(=O)Nc1ccc2nc3c(=O)n(C)c(=O)n(C)c3nc2c1	2	84*	1	-1	9
Cn1cc([N+](=O)[O-])c(C(=O)Nc2ccc(-c3nc4ccccc4o3)cc2)n1	1	15	0	3	46*
O=C1NC(=S)S/C1=C/c1ccc(OC(=O)c2ccco2)cc1	-2	-7	-7	3	0
CCc1ccc(S(=O)(=O)/N=C2/C=C(Sc3ncn[nH]3)C(=O)c3ccccc32)cc1	18	5	9	73*	94*
CC(=O)OCC1=C(C(=O)O)N2C(=O)C(NC(=O)COc3ccc(F)cc3)C2SC1 (centres undefined)	4	54*	0	25	23
CCN(CC(=O)Nc1c(F)cccc1F)C(=O)/C=C/c1ccc2ccccc2n1	42*	86*	71*	102*	77*
CN(C)/C=C/C(=O)c1ccc(OCCN(C)c2ccccn2)cc1	-1	-7	51*	-1	18
Cc1ccc(-c2nnn(CC(=O)NCC3CC3)n2)o1	1	-6	-1	0	2
Cc1nc(SCC(=O)NCc2ccco2)c2c3c(sc2n1)CCCC3	5	9	2	0	1
O=c1c2cc(F)ccc2sn1-c1ccccc1	1	92*	-2	-7	-1
Nc1nc(SCc2ccccc2)c2ncn(C3OC(CO)C(O)C3O)c2n1 (centres undefined)	-1	-7	-1	-4	2
Cc1n[nH]c(=O)nc1NCCN(C)C	14	-5	-4	11	1
CCO[C@@H]1OC(C(=O)N2CCCCCCC2)=C[C@H](c2ccc3c(c2)OCO3)[C@H]1CCCO	1	-4	0	-4	-3
COc1ccc(N2Cc3cccc(C(=O)N4CCOCC4)c3C2=O)cc1	5	1	-2	0	0
Cc1cc(C)c2nc(-c3ccccn3)cc(C(=O)Nc3ccc(S(=O)(=O)Nc4cc(C)on4)cc3)c2c1	4	7	3	34	6
CC1(C(=O)Nc2cccc3c2CCCC3)CCN1C(=O)CCC1CCCC1 (centres undefined)	-4	/	1	-9	7
O=C(O)CN1C(=O)/C(=C\c2cc(Br)ccc2OCc2ccc(Cl)cc2Cl)SC1=S	15	31	67*	95*	78*
Cn1cc(Br)c(C(=O)NC2CCCCCC2)n1	-2	-2	-2	0	1
OC[C@@H]1CN(Cc2ccco2)C[C@H](n2cnc3c(N4CCN(c5ccccc5)CC4)ncnc32)O1	0	/	0	2	12
COc1ccc2nc(C)cc(N/N=C/c3ccc(F)cc3)c2c1	3	-3	7	55*	-4
CC(C)CN(C(=O)COC(=O)c1ccc([N+](=O)[O-])s1)c1c(N)n(Cc2ccccc2)c(=O)[nH]c1=O	0	-4	-1	56*	-19
COc1cc(/C=N/NC(=O)c2cccnc2)ccc1OCC(=O)Nc1ccccc1Cl	19	12	4	35	86*
